Bioassay records from PubChem BioAssay.
MEKK2 mut-MEK5: signal of MEK5 binding to mutant human MEKK2 PB1 domain. AID 1530. percent response, % at 10 µM. bead flow cytometry, Alexa488-MEK5 binding to MEKK2 mutant. 290,000 compounds, 0.35% hits; in the data active = percent response above about 24%, passing the limit was not always enough
MEKK2 WT-MEK5: raises or lowers MEK5 binding to wildtype human MEKK2 PB1 domain; Q9Y2U5; bead flow cytometry, Alexa488-MEK5 binding to MEKK2 WT; actives lie on both sides; binding response (% of control), % at 10 µM; 290,000 compounds, 1.1% hits; in the data active = binding response below about 67% or above about 130%
UBC13 polyUb: blocks human UBC13 polyubiquitin chain formation | inhibition, % at 20 µM | AID 485273 | P61088 | 330,000 compounds, 0.47% hits | TR-FRET; in the data active = inhibition above about 45%, passing the limit was not always enough
Apaf-1 inh: human Apaf-1 inhibition; O14727; reconstituted apoptosome caspase-3 activity, DEVD-Rh110 fluorescence; inhibition, % at 20 µM; 330,000 compounds, 0.71% hits; active = inhibition of at least 40% at 20 µM;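 also: plate controls were DMSO wells for no effect and DEVD-CHO caspase inhibitor wells for full effect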
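System: Apoptosome proteins | Medium: Hepes pH 7.5 with detergent and BSA | Also added: Cytochrome c trigger plus (Z-DEVD)2-Rh110 caspase-3 substrate | Incubation: 30 min compound preincubation, 50 min activation, room temperature | Detection: Rhodamine 110 fluorescence at Ex 480/Em 540 nm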
MEKK3 PB1 HTS: raises or lowers MEK5 binding to the human MEKK3 PB1 domain | Q99759 | AID 1529 | binding response (% of control), % at 10 µM | 290,000 compounds, 1.4% hits | bead-based flow cytometry, Alexa488-MEK5 binding to MEKK3; actives lie on both sides; 0 = blocked by unlabeled MEK5, 100 = vehicle;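 active = binding response more than 3 SD above or below the average of its plate-row segment, actives on both sides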;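 also: Alexa488 bead fluorescence after subtracting the streptavidin-only scavenger bead signal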
* hit, by the source's call; nt = no result shown; [ ] = another dose, or the depositor's remark. This is a sample that favours compounds with a hit; in the whole collection about 2.9% have one here.

SMILES | MEKK2 mut-MEK5 | MEKK2 WT-MEK5 | UBC13 polyUb | Apaf-1 inh | MEKK3 PB1 HTS
CCOC(=O)CSc1nc2ccccc2c(=O)n1C | 7.0 | 102.0 | 5.4 | 4.8 | 100.0
CCOc1cc(/C=C2\C(=O)N(c3ccc(C(N)=O)cc3)N=C2C)ccc1OC(=O)c1cccs1 | 8.0 | 98.0 | -51.2 | 93.5* | 99.0
O=C(CCN1C(=O)c2ccccc2C1=O)C1=NN[C@@H]2C(=O)N(c3ccc4c(c3)OCO4)C(=O)[C@H]12 | -4.0 | 94.0 | -0.3 | -9.8 | 101.0
Cc1ccccc1OCCOC(=O)c1cc(S(=O)(=O)N2CCCCC2)ccc1N1CCOCC1 | nt | nt | 7.3 | 30.7 | nt
O=C(NCCCN1CCN(Cc2ccccc2)CC1)C1CCN(c2nnc(-n3cccc3)s2)CC1 | 56.0* | 197.0* | 32.8 | 18.2 | 111.0
N#CCCN(C(=O)COC(=O)C12CC3CC(CC(O)(C3)C1)C2)c1ccc(F)cc1 | nt | nt | 14.4 | 43.3* | nt
CCOc1ccc(C(=O)Nc2ccccc2C#N)cc1[N+](=O)[O-] | -2.0 | 92.0 | 2.8 | -4.6 | 98.0
CCOc1ccc(NC(=O)c2ccc(F)cc2F)cc1 | 3.0 | 105.0 | 10.1 | -5.5 | 105.0
COC1=CC(=Cc2c(N)n3nc(CC(=O)N4CCCCC4)sc3nc2=O)C=C(OC)C1=O | -14.0 | 70.0*[inhibitor] | -121.2 | 4.3 | 82.0*[inhibitor]
CCOC(=O)Cc1csc(NC(=O)c2c(O)c3c(n(CC(C)C)c2=O)CCCC3)n1 | 2.0 | -3.0* | -9.9 | -1.2 | 100.0
CN1C(=O)/C(=C/c2ccccc2OCc2cccc(F)c2)NC1=S | 0.0 | 95.0 | -2.5 | -1.8 | 103.0
O=C(Oc1ccc(Oc2ccccc2)cc1)N1CCC(O)CC1 | -2.0 | 98.0 | 8.3 | -1.7 | 98.0
CCOc1ccc(NC(=O)CCn2c(=O)[nH]c3ccsc3c2=O)cc1 | -1.0 | 100.0 | -13.0 | 5.3 | 99.0
CCOC(=O)c1ccc(NS(C)(=O)=O)cc1 | 5.0 | 108.0 | -3.7 | 1.6 | 107.0
O=C(N/C=C/c1ccco1)Nc1cccc(Cl)c1 | 45.0 | 22.0* | 1.3 | -4.4 | 127.0
CC1CCCN(CCCNC(=O)c2ccc3c(c2)N(Cc2ccccc2F)C(=O)c2ccccc2S3(=O)=O)C1 (stereo not given) | 18.0 | 136.0* | 13.1 | 14.4 | 111.0
CCOC(=O)c1sc(Nc2ccc(Br)cc2)nc1C | 5.0 | -4.0* | 24.0 | 14.2 | 107.0
CCC(Sc1nc2ncccc2[nH]1)C(=O)NCCc1ccccc1 (stereo not given) | 3.0 | 101.0 | 4.8 | -3.3 | 101.0
COc1ccc(C)c2sc(N(CCN(C)C)C(=O)c3ccc4ccccc4c3)nc12 | 24.0* | 145.0* | 18.4 | 27.9 | 105.0
CCOc1ccc(N(CC(=O)NN=C2CCCC2)S(C)(=O)=O)cc1 | 1.0 | 105.0 | 3.5 | 3.9 | 103.0
O=C(NCc1ccco1)C1CCCN1C(=O)Nc1ccccc1Cl (stereo not given) | 3.0 | 104.0 | 0.8 | -15.3 | 103.0
Cc1nn(C(C)C(=O)NCCCN2CCCCCC2)c(=O)c2c1sc1ccccc12 (stereo not given) | 27.0* | 162.0* | 20.7 | 17.1 | 107.0
O=C(COC(=O)CCc1c[nH]c2ccccc12)NC(c1ccccc1)c1ccccc1 | 0.0 | 103.0 | 2.9 | 2.8 | 136.0*
Cc1cccc(NC(=O)c2cc(-c3ccc(C)c(C)c3O)n[nH]2)c1 | 0.0 | 91.0 | -5.5 | 1.0 | 96.0
CCC(=O)Nc1ccc(N2CCCCC2)c(C(=O)Nc2ccc(OC)cc2)c1 | 0.0 | 98.0 | 4.2 | 22.4 | 100.0
Cc1cccc(C)c1Nc1nnc(SCC(=O)c2ccc(Br)s2)s1 | 6.0 | 118.0 | -6.0 | 18.2 | 109.0
O=C(CNC(=O)c1ccccc1)Nc1cccc(C(F)(F)F)c1 | -115.0 | 43.0*[inhibitor] | 3.3 | 12.6 | 93.0
O=C1OC(Nc2cc(Br)cc3cccnc23)c2ccccc21 (stereo not given) | 1.0 | 107.0 | -61.6 | 96.8* | 126.0
CCc1ccc(NC(=O)c2cccc(C(=O)Nc3ccc(CC)cc3)n2)cc1 | -28.0 | -9.0*[inhibitor] | -9.9 | 21.4 | 0.0*[inhibitor]
Cn1c(N)c(C(=O)CSc2nn(-c3ccc(F)cc3)c(=S)s2)c(=O)n(C)c1=O | nt | nt | -0.2 | -9.7 | nt
